This is an account of results in PMC3623729 (Journal of medicinal chemistry, 2013).

The target in data set [1] is T1, human RXRα (Homo sapiens, UniProt P19793).
T1 sequence (P19793 1-462): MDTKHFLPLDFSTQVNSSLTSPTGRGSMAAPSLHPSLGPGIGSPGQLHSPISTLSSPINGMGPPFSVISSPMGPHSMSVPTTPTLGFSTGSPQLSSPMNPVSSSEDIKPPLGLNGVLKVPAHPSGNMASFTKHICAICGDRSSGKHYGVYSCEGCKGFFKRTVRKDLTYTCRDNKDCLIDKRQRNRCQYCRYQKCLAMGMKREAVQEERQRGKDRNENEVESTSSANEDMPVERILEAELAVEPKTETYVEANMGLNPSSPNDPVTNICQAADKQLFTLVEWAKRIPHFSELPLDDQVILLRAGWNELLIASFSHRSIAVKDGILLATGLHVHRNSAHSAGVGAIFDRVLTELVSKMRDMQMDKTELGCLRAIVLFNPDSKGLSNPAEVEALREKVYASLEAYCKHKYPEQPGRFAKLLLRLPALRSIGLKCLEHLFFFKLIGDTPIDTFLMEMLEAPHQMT
In words: RXRE-luciferase reporter gene assay. The note with it: for Max IR: maximum induction ratio observed: compounds tested at variable concentrations. It counts as cell-based. A general note: In a reporter assay the amount or activity of a reporter protein is the signal.

Data set [2] concerns the target T2, VDR (Homo sapiens, UniProt P11473).
T2 sequence (P11473 1-427): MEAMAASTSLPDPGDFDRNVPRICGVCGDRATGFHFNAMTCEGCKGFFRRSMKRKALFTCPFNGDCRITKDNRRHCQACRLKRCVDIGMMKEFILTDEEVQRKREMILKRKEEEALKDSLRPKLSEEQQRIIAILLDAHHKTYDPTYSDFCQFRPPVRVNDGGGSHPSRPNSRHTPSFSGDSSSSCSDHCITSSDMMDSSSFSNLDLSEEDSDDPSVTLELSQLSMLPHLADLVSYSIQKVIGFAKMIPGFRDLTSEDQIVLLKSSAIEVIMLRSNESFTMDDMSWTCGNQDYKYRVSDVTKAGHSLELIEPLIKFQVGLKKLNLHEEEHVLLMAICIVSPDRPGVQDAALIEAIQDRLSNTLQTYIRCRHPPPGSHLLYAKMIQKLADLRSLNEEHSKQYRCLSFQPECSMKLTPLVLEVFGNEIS
In words: VDR ultrafiltration affinity assay. It is filed as binding. In outline:
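Commercial VDR in storage buffer incubated with test ligand for 30 min at 37 °C, dark, shaking. Ultrafiltered at 12,000 × g, 4 °C, rinsed with ice-cold 50 mM ammonium acetate, 0.1 mM NaCl, pH 8.0. Bound ligand released in methanol with genistein internal standard, dried under N2, analysed by LC-ion trap TOF MS, both polarities, m/z 100–1500. Controls were boiled hVDR or no protein, with lithocholic acid and curcumin as positives.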

For data set [3], the system named is COS-1 cells. Put plainly: % Cell Survival. The note with it: concentration not given. It is filed as cell-based.
For data set [4] the following is noted: cited from earlier work.
In data set [5] the test system is MCF-7 breast cancer cells. To be noted: cited from earlier work.
Data set [6] deals with T2, VDR. Put plainly: Competitive binding against curcumin for VDR. The note with it: equimolar concentration.

Entries after “also recorded” stand apart in the source; their conditions may differ.

As a reminder, the EC50 is the concentration at which the effect is half-maximal.

Regarding `CN(C)CCCn1c2c(c3ccc(N)cc3c1=O)C(=O)c1ccccc1-2` [Compound 121, 3-Amino-6-(3-(dimethylamino)propyl)-5H-indeno[1,2-c]isoquinoline-5,11(6H)-dione], the “RXR activity in words (active / inactive)” value in data set [1] is “high activity”. The “Positive VDR signal” value in data set [2] is 2011978.

As for `NCCCCCCn1c2c(c3ccccc3c1=O)C(=O)c1ccccc1-2` [Compound 82], the “Positive VDR signal” value in data set [2] is recorded as 9397620.

On to `CC(=O)Nc1ccc2c3c(n(CCCO)c(=O)c2c1)-c1ccccc1C3=O` [Compound 132], for which, in data set [1], the “RXR activity in words (active / inactive)” value is “inactive” and the “Max IR: maximum induction ratio observed” value is on record as “NA (NA: Max IR not determined because IR < 2.)”. In addition, the “% Cell Survival” value in data set [3] (Table 7) was determined as 90.6%.

Regarding `NCCCn1c2c(c3ccc(N)cc3c1=O)C(=O)c1ccccc1-2` [Compound 3, 3-Amino-6-(3'-aminopropyl)-5H-indeno[1,2-c]isoquinoline-5,11-(6H)dione], the “metabolism of the ketone group” value in data set [4] is “metabolized to an alcohol, which renders the compound inactive”. The “RXR activity in words (active / inactive)” value in data set [1] is on record as “high activity”. In data set [5], the “apoptosis in MCF-7 cells” value is on record as “induce apoptosis in MCF-7 breast cancer cells in a dose-dependent manner”. In addition, the “competition with curcumin for binding to VDR” value in data set [6] was “did not compete”. The “Positive VDR signal” value in data set [2] is listed as 1903415.

For `NCCCn1c2c(c3ccccc3c1=O)C(=O)c1ccccc1-2` [Compound 79], in data set [1], the EC50 is 10.2 µM and the “RXR activity in words (active / inactive)” value is given as “high activity”. Besides, in data set [3] (Table 3), the “% Cell Survival” value was 52.5%. Besides, the “Positive VDR signal” value in data set [2] worked out at 4013179.

As to `CC(=O)Nc1ccc2c3c(n(CCCN)c(=O)c2c1)-c1ccccc1C3=O` [Compound 131], in data set [2], the “Positive VDR signal” value is reported as 4875144.

With `CCOC(=O)CNc1ccc2c3c(n(CCCN)c(=O)c2c1)-c1ccccc1C3=O` [Compound 62], the “Positive VDR signal” value in data set [2] was determined as 152467.

Take `CNCCCn1c2c(c3ccc(N)cc3c1=O)C(=O)c1ccccc1-2` [Compound 126]: the “RXR activity in words (active / inactive)” value in data set [1] is on record as “high activity”. The “Positive VDR signal” value in data set [2] is on record as 2155086.

Regarding `NCCCCCn1c2c(c3ccccc3c1=O)C(=O)c1ccccc1-2` [Compound 81], in data set [2], the “Positive VDR signal” value turned out to be 7877048.

As to `Cl.NCCCn1c2c(c3ccc(N)cc3c1=O)Cc1ccccc1-2` [Compound 124, 3-Amino-6-(3-aminopropyl)-6,11-dihydro-5H-indeno[1,2-c]isoquinolin-5-one], in data set [1], the “RXR activity in words (active / inactive)” value is listed as “good activity”. The “Positive VDR signal” value in data set [2] is reported as 1422175.

Regarding `NCCCCn1c2c(c3ccccc3c1=O)C(=O)c1ccccc1-2` [Compound 80], in data set [2], the “Positive VDR signal” value was found to be 3320824.

For `O=C1c2ccccc2-c2c1c1ccc(Br)cc1c(=O)n2CCCn1ccnc1` [Compound 91, 3-Bromo-6-(3-(1H-imidazol-1-yl)propyl)-5,11-dioxo-6,11-dihydro-5H-indeno[1,2-c]isoquinoline], the “RXR activity in words (active / inactive)” value in data set [1] was “inactive”.

As for `NCCCn1c2c(c3ccc(NCC(=O)O)cc3c1=O)C(=O)c1ccccc1-2` [Compound 61], in data set [1], the “RXR activity in words (active / inactive)” value was “active”.

Consider `COC(=O)c1ccc2c3c(n(CCCN4CCOCC4)c(=O)c2c1)-c1ccccc1C3=O` [Compound 69, Methyl 6-(3-Morpholinopropyl)-5,11-dioxo-6,11-dihydro-5H-indeno[1,2-c]isoquinoline-3-carboxylate], for which, in data set [1], the “RXR activity in words (active / inactive)” value is “inactive; also recorded: lack of activity”.

For `Cl.NCCCn1c2c(c3ccc(C(=O)O)cc3c1=O)C(=O)c1ccccc1-2` [Compound 72, 6-(3-Aminopropyl)-5,11-dioxo-6,11-dihydro-5H-indeno[1,2-c]isoquinoline-3-carboxylic Acid Hydrochloride], in data set [1], the “RXR activity in words (active / inactive)” value is reported as “lack of activity” and the “Max IR: maximum induction ratio observed” value is “NA (NA: Max IR not determined because IR < 2.)”.

On to `Cn1c2c(c3ccc(C#N)cc3c1=O)C(=O)c1ccccc1-2` [Compound 39, 3-Cyano-5,11-dihydro-6-methyl-5,11-dioxoindeno[1,2-c]isoquinoline], for which the “RXR activity in words (active / inactive)” value in data set [1] is “inactive”.

In the case of `COc1cc2c3c(n(CCCN)c(=O)c2cc1OC)-c1ccc(F)cc1C3=O` [Compound 160], in data set [1], the “Max IR: maximum induction ratio observed” value is “NA (NA: Max IR not determined because IR < 2.)”.

Regarding `CNCCCn1c2c(c3ccccc3c1=O)C(=O)c1ccccc1-2` [Compound 105, 6-(3-(Methylamino)propyl)-5H-indeno[1,2-c]isoquinoline-5,11(6H)-dione], in data set [1], the “RXR activity in words (active / inactive)” value is “active; also recorded: high activity”.

As to `Cn1c2c(c3ccc(NC(=O)C(=O)O)cc3c1=O)C(=O)c1ccccc1-2` [Compound 45], the “RXR activity in words (active / inactive)” value in data set [1] is “inactive”.

As to `NCCCn1c2c(c3ccc([N+](=O)[O-])cc3c1=O)C(=O)c1ccccc1-2` [Compound 135], in data set [1], the “RXR activity in words (active / inactive)” value is given as “detrimental for activity” and the “Max IR: maximum induction ratio observed” value was “NA (NA: Max IR not determined because IR < 2.)”.

With `Cn1c2c(c3ccc(/C=C/C(=O)O)cc3c1=O)C(=O)c1ccccc1-2` [Compound 13, (E)-3-(6-Methyl-5,11-dioxo-6,11-dihydro-5H-indeno[1,2-c]isoquinolin-3-yl)acrylic Acid], the “RXR activity in words (active / inactive)” value in data set [1] is “inactive”.

Regarding `CNCCCn1c2c(c3ccc([N+](=O)[O-])cc3c1=O)C(=O)c1ccccc1-2` [Compound 125], in data set [1], the “RXR activity in words (active / inactive)” value is given as “detrimental for activity” and the “Max IR: maximum induction ratio observed” value is given as “NA (NA: Max IR not determined because IR < 2.)”.

Regarding `O=C(O)CCn1c2c(c3ccccc3c1=O)C(=O)c1ccccc1-2` [Compound 106, 3-(5,11-Dioxo-5H-indeno[1,2-c]isoquinolin-6(11H)-yl)propanoic Acid], in data set [1], the “RXR activity in words (active / inactive)” value was “inactive” and the “Max IR: maximum induction ratio observed” value is on record as “NA (NA: Max IR not determined because IR < 2.)”.

As for `Cn1c2c(c3ccc(C=O)cc3c1=O)C(=O)c1ccccc1-2` [Compound 37, 6-Methyl-5,11-dioxo-6,11-dihydro-5H-indeno[1,2-c]isoquinoline-3-carbaldehyde], the “RXR activity in words (active / inactive)” value in data set [1] was “inactive”.
